The results in this text go back to ChEMBL document CHEMBL4130609, “Nitrobenzoyl Sesquiterpenoids with Cytotoxic Activities from a Marine-Derived Aspergillus ochraceus Fungus” (J Nat Prod, 2018).

As a reminder, the IC50 is the point on the concentration scale where inhibition reaches its midpoint. Low values mean greater potency in that assay, high ones weaker potency in that assay. Usually inhibition stands for the change of the read-out against control, counted positive when it falls.

Data set [1] concerns ACHN. Description: Cytotoxicity against human ACHN cells after 72 hrs by CCK8 assay. In kind it is functional, cell-based. In a few lines:
(§1)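 ACHN cells grown in MEM with 10% FBS; OS-RC-2 and 786-O cells grown in RPMI1640 with 10% FBS. Seeded at 400 to 800 cells/well and treated with a 9-point series from 100 down to 0.00153 μM, or solvent control, for 72 h. Viability read by CCK-8 absorbance at 450 nm in triplicate. IC50 taken from dose–response curves.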

Data set [2] has as its system OS-RC-2. As to the kind of experiment: Cytotoxicity against human OS-RC2 cells after 72 hrs by CCK8 assay. It counts as functional, cell-based. The conditions noted are these: OS-RC-2, 72 h. The method in brief:
as §1
(In general: Tetrazolium assays rely on reduction of a dye to a coloured formazan, in cell work by metabolically active cells.)

Data set [3] concerns 786-0. Description: Cytotoxicity against human 786-O cells after 72 hrs by CCK8 assay. In kind it is functional, cell-based. The settings on record: 786-0, 72 h. In a few lines:
as §1

Data set [4] deals with RAW264.7. As to the kind of experiment: Cytotoxicity against mouse RAW264.7 cells at 0.5 to 4 uM after 8 hrs by MTT assay. The conditions noted are these: raw264.7, 8 h. It counts as cell-based. In a few lines:
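Luciferase-reporter RAW264.7 cells received compounds at 4, 2, 1 and 0.5 μM for 30 min, then 1 μg/mL LPS for 8 h. Viability at these concentrations was assessed by MTT.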

Data set [5] deals with RAW264.7. As to the kind of experiment: Inhibition of LPS-induced NFkappaB (unknown origin) activation expressed in mouse RAW264.7 cells at 4 uM pretreated for 30 mins followed by LPS-stimulation after 8 hrs by luciferase reporter gene assay relative to control. In kind it is cell-based. The settings on record: Homo sapiens. The method in brief:
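RAW264.7 cells stably carrying an NF-κB luciferase reporter were pretreated with compounds for 30 min at 4, 2, 1 and 0.5 μM. They were then stimulated with 1 μg/mL LPS for 8 h. Luciferase activity was measured in triplicate. BAY11-7082 at 5 μM served as positive control.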
A general note: In a reporter assay the amount or activity of a reporter protein is the signal.

The subject of data set [6] is 786-0. As to the kind of experiment: Cell cycle arrest in human 786-O cells assessed as accumulation at G0/G1 phase at 1 uM after 24 hrs by propidium iodide staining based flow cytometric method (reference value: 42.07%). It counts as functional. In general terms: A flow cytometer gives signals particle by particle.
The subject of data set [7] is 786-0. As to the kind of experiment: Cell cycle arrest in human 786-O cells assessed as accumulation at S phase at 1 uM after 24 hrs by propidium iodide staining based flow cytometric method (reference value: 47.35%). It counts as functional.
In data set [8] the test system is 786-0. As to the kind of experiment: Cell cycle arrest in human 786-O cells assessed as accumulation at G2/M phase at 1 uM after 24 hrs by propidium iodide staining based flow cytometric method (reference value: 10.58%). It counts as functional.
Data set [9] deals with 786-0. As to the kind of experiment: Cell cycle arrest in human 786-O cells assessed as accumulation at G0/G1 phase at 2 uM after 24 hrs by propidium iodide staining based flow cytometric method (reference value: 42.07%). In kind it is functional.
Data set [10] relates to 786-0. Description: Cell cycle arrest in human 786-O cells assessed as accumulation at S phase at 2 uM after 24 hrs by propidium iodide staining based flow cytometric method (reference value: 47.35%). In kind it is functional.
The subject of data set [11] is 786-0. Description: Cell cycle arrest in human 786-O cells assessed as accumulation at G2/M phase at 2 uM after 24 hrs by propidium iodide staining based flow cytometric method (reference value: 10.58%). In kind it is functional.
Data set [12] relates to 786-0. Description: Cell cycle arrest in human 786-O cells assessed as accumulation at G0/G1 phase at 1 uM after 72 hrs by propidium iodide staining based flow cytometric method (reference value: 44.95%). In kind it is functional.
In data set [13] the test system is 786-0. As to the kind of experiment: Cell cycle arrest in human 786-O cells assessed as accumulation at S phase at 1 uM after 72 hrs by propidium iodide staining based flow cytometric method (reference value: 42.76%). In kind it is functional.
Data set [14] relates to 786-0. Description: Cell cycle arrest in human 786-O cells assessed as accumulation at G2/M phase at 1 uM after 72 hrs by propidium iodide staining based flow cytometric method (reference value: 12.29%). In kind it is functional.
The test system of data set [15] is 786-0. Description: Cell cycle arrest in human 786-O cells assessed as accumulation at G0/G1 phase at 2 uM after 72 hrs by propidium iodide staining based flow cytometric method (reference value: 44.95%). In kind it is functional.
Data set [16] has as its system 786-0. As to the kind of experiment: Cell cycle arrest in human 786-O cells assessed as accumulation at S phase at 2 uM after 72 hrs by propidium iodide staining based flow cytometric method (reference value: 42.76%). In kind it is functional.
The subject of data set [17] is 786-0. As to the kind of experiment: Cell cycle arrest in human 786-O cells assessed as accumulation at G2/M phase at 2 uM after 72 hrs by propidium iodide staining based flow cytometric method (reference value: 12.29%). It counts as functional.
Data set [18] relates to 786-0. Description: Induction of apoptosis in human 786-O cells assessed as live cells at 1 uM after 24 hrs by Annexin-V-FITC/propidium iodide staining based flow cytometric method (reference value: 81.4%). It counts as functional.
Data set [19] deals with 786-0. As to the kind of experiment: Induction of apoptosis in human 786-O cells assessed as early apoptotic cells at 1 uM after 24 hrs by Annexin-V-FITC/propidium iodide staining based flow cytometric method (reference value: 1.6%). In kind it is functional.
Data set [20] deals with 786-0. Description: Induction of apoptosis in human 786-O cells assessed as late apoptotic cells at 1 uM after 24 hrs by Annexin-V-FITC/propidium iodide staining based flow cytometric method (reference value: 7%). It counts as functional.
Data set [21] concerns 786-0. As to the kind of experiment: Induction of apoptosis in human 786-O cells assessed as necrotic cells at 1 uM after 24 hrs by Annexin-V-FITC/propidium iodide staining based flow cytometric method (reference value: 10%). It counts as functional.
For data set [22], the system named is 786-0. As to the kind of experiment: Induction of apoptosis in human 786-O cells assessed as live cells at 2 uM after 24 hrs by Annexin-V-FITC/propidium iodide staining based flow cytometric method (reference value: 81.4%). It counts as functional.
Data set [23] concerns 786-0. Description: Induction of apoptosis in human 786-O cells assessed as early apoptotic cells at 2 uM after 24 hrs by Annexin-V-FITC/propidium iodide staining based flow cytometric method (reference value: 1.6%). It counts as functional.
For data set [24], the system named is 786-0. As to the kind of experiment: Induction of apoptosis in human 786-O cells assessed as late apoptotic cells at 2 uM after 24 hrs by Annexin-V-FITC/propidium iodide staining based flow cytometric method (reference value: 7%). In kind it is functional.
The subject of data set [25] is 786-0. As to the kind of experiment: Induction of apoptosis in human 786-O cells assessed as necrotic cells at 2 uM after 24 hrs by Annexin-V-FITC/propidium iodide staining based flow cytometric method (reference value: 10%). In kind it is functional.
The subject of data set [26] is 786-0. As to the kind of experiment: Induction of apoptosis in human 786-O cells assessed as live cells at 1 uM after 72 hrs by Annexin-V-FITC/propidium iodide staining based flow cytometric method (reference value: 82.2%). It counts as functional.
Data set [27] deals with 786-0. As to the kind of experiment: Induction of apoptosis in human 786-O cells assessed as early apoptotic cells at 1 uM after 72 hrs by Annexin-V-FITC/propidium iodide staining based flow cytometric method (reference value: 1.2%). In kind it is functional.
The subject of data set [28] is 786-0. Description: Induction of apoptosis in human 786-O cells assessed as late apoptotic cells at 1 uM after 72 hrs by Annexin-V-FITC/propidium iodide staining based flow cytometric method (reference value: 4.2%). It counts as functional.
For data set [29], the system named is 786-0. Description: Induction of apoptosis in human 786-O cells assessed as necrotic cells at 1 uM after 72 hrs by Annexin-V-FITC/propidium iodide staining based flow cytometric method (reference value: 12.5%). In kind it is functional.
Data set [30] relates to 786-0. As to the kind of experiment: Induction of apoptosis in human 786-O cells assessed as live cells at 2 uM after 72 hrs by Annexin-V-FITC/propidium iodide staining based flow cytometric method (reference value: 82.2%). It counts as functional.
Data set [31] has as its system 786-0. Description: Induction of apoptosis in human 786-O cells assessed as early apoptotic cells at 2 uM after 72 hrs by Annexin-V-FITC/propidium iodide staining based flow cytometric method (reference value: 1.2%). In kind it is functional.
The subject of data set [32] is 786-0. As to the kind of experiment: Induction of apoptosis in human 786-O cells assessed as late apoptotic cells at 2 uM after 72 hrs by Annexin-V-FITC/propidium iodide staining based flow cytometric method (reference value: 4.2%). In kind it is functional.
For data set [33], the system named is 786-0. Description: Induction of apoptosis in human 786-O cells assessed as necrotic cells at 2 uM after 72 hrs by Annexin-V-FITC/propidium iodide staining based flow cytometric method (reference value: 12.5%). In kind it is functional.

The structures appear in SMILES notation.

Consider `CC(=O)OC[C@@]1(C)CCC[C@]2(C)[C@H]3COC(=O)C3=C[C@@H](OC(=O)c3ccc([N+](=O)[O-])cc3)[C@@H]12`, for which the figures for the IC50 in data set [1], in data set [2] and in [3] were 13 µM, 11 µM and 14 µM, respectively. Besides, in data set [4], the Activity result is “Non-Toxic”.

On to `C[C@]1(CO)CCC[C@]2(C)[C@H]3COC(=O)C3=C[C@@H](OC(=O)c3ccc([N+](=O)[O-])cc3)[C@@H]12`, for which the figures for the IC50 in [1], in [2] and in [3] were 25 µM, 30 µM and 20 µM, respectively.

Regarding `C[C@]1(CO)CCC[C@@]2(C)[C@H]1[C@H](OC(=O)c1ccc([N+](=O)[O-])cc1)C=C1C(=O)OC[C@@]12O`, the half-maximal inhibitory concentration (IC50) in [1] amounted to 1.5 µM; in [2], 1.5 µM; in data set [3] it was 0.89 µM.

For the molecule `CO[C@H]1C2=C(COC2=O)[C@@]2(C)CCC[C@](C)(CO)[C@@H]2[C@@H]1O`, in data set [4], the Activity entry is on record as “Non-Toxic”.

Regarding `C[C@]1(COC(=O)c2ccc([N+](=O)[O-])cc2)CCC[C@]2(C)[C@H]3COC(=O)C3=C[C@@H](O)[C@@H]12`, the IC50 in data set [1] came to 30 µM; in data set [2], 23 µM; in data set [3], 24 µM. In addition, in data set [5], the inhibition came out at 16%. The Activity result in data set [4] is listed as “Non-Toxic”.

Consider `CC(=O)OC[C@@]1(C)CCC[C@@]2(C)[C@H]1[C@H](OC(=O)c1ccc([N+](=O)[O-])cc1)C=C1C(=O)OC[C@@]12O`, for which the IC50 was 4.1 µM in data set [1], 5.3 µM in data set [2] and 2.3 µM in data set [3]. The Activity in data set [6] worked out at 38%; in data set [7], 47%; in data set [8], 8.53%; in data set [9] it was 42.23%; in data set [10], 49.91%; in data set [11], 7.86%. Further, the Activity in data set [12] is given as 54.16%; in data set [13], 32.77%; in data set [14], 13.06%; in data set [15], 51.06%; in data set [16] it was 35.56%; in [17], 13.38%. In addition, the Activity worked out at 78.6% in data set [18]; 1.3% in data set [19]; 4.3% in data set [20]; 15.8% in [21]; 66.5% in data set [22]; 1.1% in [23]. Further, the Activity is on record as 6.5% in data set [24]; 26% in [25]; 74.7% in data set [26]; 1.7% in data set [27]; 5% in data set [28]; 18.6% in data set [29]. The Activity in [30] is reported as 58.3%; in [31], 1%; in data set [32] it was 9.1%; in [33] it was 31.5%; in data set [4] it was “Non-Toxic”.

`CNC(=O)c1cc(Oc2ccc(NC(=O)Nc3ccc(Cl)c(C(F)(F)F)c3)cc2)ccn1` [SORAFENIB]: the 50% inhibitory concentration (IC50) in data set [1] is 3.4 µM; in [2], 7 µM; in data set [3], 4.9 µM.

For `C[C@]1(COC(=O)c2ccc([N+](=O)[O-])cc2)CCC[C@@]2(C)[C@H]1[C@H](O)C=C1C(=O)OC[C@@]12O`, the 50% inhibitory concentration (IC50) in data set [1] stood at 11 µM; in data set [2] it was 8.2 µM; in [3] it was 4.3 µM.
